# According to ChEMBL document CHEMBL2169806, “Design, synthesis, and pharmacological evaluation of N-acylhydrazones and novel conformationally constrained compounds as selective and potent orally active phosphodiesterase-4 inhibitors” (J Med Chem, 2012):
# Target: 3',5'-cyclic-AMP phosphodiesterase 4A (Homo sapiens, UniProt P27815)
# Assay: Inhibition of human recombinant PDE4A
# Settings: not given; call rule not given here
# Chain of 3',5'-cyclic-AMP phosphodiesterase 4A (P27815 whole entry): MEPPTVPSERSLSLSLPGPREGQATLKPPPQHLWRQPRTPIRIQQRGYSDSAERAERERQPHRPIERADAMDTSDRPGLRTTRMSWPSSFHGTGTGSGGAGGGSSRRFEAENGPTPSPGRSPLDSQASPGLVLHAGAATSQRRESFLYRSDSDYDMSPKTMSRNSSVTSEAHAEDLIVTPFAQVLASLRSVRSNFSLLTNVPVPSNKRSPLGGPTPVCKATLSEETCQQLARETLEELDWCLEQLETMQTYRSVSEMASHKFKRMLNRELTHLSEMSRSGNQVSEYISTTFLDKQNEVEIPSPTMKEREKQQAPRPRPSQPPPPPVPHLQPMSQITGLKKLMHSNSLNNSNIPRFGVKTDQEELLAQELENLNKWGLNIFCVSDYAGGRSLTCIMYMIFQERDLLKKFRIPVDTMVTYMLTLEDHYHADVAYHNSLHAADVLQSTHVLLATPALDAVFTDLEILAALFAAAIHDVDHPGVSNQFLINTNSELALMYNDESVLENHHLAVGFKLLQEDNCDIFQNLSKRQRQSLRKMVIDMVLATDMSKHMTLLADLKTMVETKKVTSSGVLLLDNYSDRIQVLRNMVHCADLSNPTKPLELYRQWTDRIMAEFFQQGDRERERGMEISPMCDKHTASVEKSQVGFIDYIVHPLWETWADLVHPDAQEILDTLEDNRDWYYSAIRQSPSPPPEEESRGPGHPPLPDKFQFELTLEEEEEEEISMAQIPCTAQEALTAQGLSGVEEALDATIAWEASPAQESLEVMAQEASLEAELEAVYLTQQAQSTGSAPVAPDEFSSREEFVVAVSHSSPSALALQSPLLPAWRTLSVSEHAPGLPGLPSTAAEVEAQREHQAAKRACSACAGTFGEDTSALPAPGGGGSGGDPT
row,Compound,IC50
1,COc1ccc(C(=O)N(C)/N=C/c2ccc(OC)c(OC)c2)cc1,159 nM
2,COc1ccc(/C=N/N(C)C(=O)c2ccc(O)cc2)cc1OC,64 nM
3,Clc1ncnc2ccccc12,162 nM

# Test system: not listed separately
# Assay: Inhibition of bovine PDE3 using [3H]cAMP as substrate
# Design: species or system Bos taurus
# Settings: not given
row,Compound,IC50
1,COc1cccc(C(=O)N(C)/N=C/c2ccc(OC)c(OC)c2)c1,4500 nM
2,COc1ccc(C(=O)N(C)/N=C/c2ccc(OC)c(OC)c2)cc1,6700 nM
3,COc1ccc(/C=N/N(C)C(=O)c2ccc(O)cc2)cc1OC,11800 nM

# Test system: not listed separately
# Assay: Inhibition of bovine PDE5 using […] as substrate
# Design: species or system Bos taurus
# Settings: not given
row,Compound,IC50
1,COc1ccc(C(=O)N(C)/N=C/c2ccc(OC)c(OC)c2)cc1,150 nM

# Target: 3',5'-cyclic-AMP phosphodiesterase 4C (Homo sapiens, UniProt Q08493)
# Assay: Inhibition of human recombinant PDE4C
# Settings: not given
# Chain of 3',5'-cyclic-AMP phosphodiesterase 4C (Q08493 whole entry): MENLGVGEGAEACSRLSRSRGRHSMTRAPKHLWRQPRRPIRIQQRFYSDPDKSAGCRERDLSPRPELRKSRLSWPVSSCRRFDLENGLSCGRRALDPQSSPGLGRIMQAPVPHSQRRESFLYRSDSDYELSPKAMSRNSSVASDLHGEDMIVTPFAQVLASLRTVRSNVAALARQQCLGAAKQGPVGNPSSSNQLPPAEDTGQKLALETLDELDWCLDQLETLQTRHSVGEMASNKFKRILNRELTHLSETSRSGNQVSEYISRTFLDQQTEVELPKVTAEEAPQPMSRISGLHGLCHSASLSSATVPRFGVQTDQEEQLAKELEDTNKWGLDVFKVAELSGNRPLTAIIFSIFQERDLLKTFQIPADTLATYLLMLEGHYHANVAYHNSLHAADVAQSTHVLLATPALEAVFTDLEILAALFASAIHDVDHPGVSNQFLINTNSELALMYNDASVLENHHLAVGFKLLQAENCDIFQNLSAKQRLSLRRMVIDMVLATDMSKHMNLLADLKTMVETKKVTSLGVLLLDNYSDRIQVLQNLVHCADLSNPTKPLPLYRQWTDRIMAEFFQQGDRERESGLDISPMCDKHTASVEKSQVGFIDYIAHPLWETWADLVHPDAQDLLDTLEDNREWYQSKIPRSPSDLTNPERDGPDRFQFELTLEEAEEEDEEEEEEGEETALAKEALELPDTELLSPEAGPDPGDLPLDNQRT
row,Compound,IC50
1,COc1ccc(C(=O)N(C)/N=C/c2ccc(OC)c(OC)c2)cc1,505 nM
2,COc1ccc(/C=N/N(C)C(=O)c2ccc(O)cc2)cc1OC,206 nM
3,Clc1ncnc2ccccc12,3690 nM

# Test system: PBMC
# Assay: Antiinflammatory activity in human PBMC assessed as inhibition of LPS-induced TNFalpha production at 10 uM after 24 hrs by ELISA relative to control
# Assay type: functional
# Settings: not given
row,Compound,inhibition at 10 µM
1,COc1cccc(C(=O)N(C)/N=C/c2ccc(OC)c(OC)c2)c1,81%
2,COc1ccc(C(=O)N(C)/N=C/c2ccc(OC)c(OC)c2)cc1,84%
3,COc1ccc(/C=N/N(C)C(=O)c2ccc(O)cc2)cc1OC,83%

# Test system: Mus musculus
# Assay: Proemetic activity in A/J mouse assessed as reversal of xylazine/katamine-induced anesthesia at 30 to 200 umol/kg, sc administered 30 mins prior xylazine/ketamine-administration
# Assay type: ADME, organism-based
# Settings: in vivo, 0.5 h
row,Compound,Activity
1,COc1ccc(C(=O)N(C)/N=C/c2ccc(OC)c(OC)c2)cc1,Non-toxic
2,COc1ccc(/C=N/N(C)C(=O)c2ccc(O)cc2)cc1OC,Non-toxic

# Target: cGMP-dependent 3',5'-cyclic phosphodiesterase (Homo sapiens, UniProt O00408)
# Assay: Inhibition of human PDE2 using [3H]cAMP as substrate at 10 uM
# Settings: not given
# Chain of cGMP-dependent 3',5'-cyclic phosphodiesterase (O00408 whole entry): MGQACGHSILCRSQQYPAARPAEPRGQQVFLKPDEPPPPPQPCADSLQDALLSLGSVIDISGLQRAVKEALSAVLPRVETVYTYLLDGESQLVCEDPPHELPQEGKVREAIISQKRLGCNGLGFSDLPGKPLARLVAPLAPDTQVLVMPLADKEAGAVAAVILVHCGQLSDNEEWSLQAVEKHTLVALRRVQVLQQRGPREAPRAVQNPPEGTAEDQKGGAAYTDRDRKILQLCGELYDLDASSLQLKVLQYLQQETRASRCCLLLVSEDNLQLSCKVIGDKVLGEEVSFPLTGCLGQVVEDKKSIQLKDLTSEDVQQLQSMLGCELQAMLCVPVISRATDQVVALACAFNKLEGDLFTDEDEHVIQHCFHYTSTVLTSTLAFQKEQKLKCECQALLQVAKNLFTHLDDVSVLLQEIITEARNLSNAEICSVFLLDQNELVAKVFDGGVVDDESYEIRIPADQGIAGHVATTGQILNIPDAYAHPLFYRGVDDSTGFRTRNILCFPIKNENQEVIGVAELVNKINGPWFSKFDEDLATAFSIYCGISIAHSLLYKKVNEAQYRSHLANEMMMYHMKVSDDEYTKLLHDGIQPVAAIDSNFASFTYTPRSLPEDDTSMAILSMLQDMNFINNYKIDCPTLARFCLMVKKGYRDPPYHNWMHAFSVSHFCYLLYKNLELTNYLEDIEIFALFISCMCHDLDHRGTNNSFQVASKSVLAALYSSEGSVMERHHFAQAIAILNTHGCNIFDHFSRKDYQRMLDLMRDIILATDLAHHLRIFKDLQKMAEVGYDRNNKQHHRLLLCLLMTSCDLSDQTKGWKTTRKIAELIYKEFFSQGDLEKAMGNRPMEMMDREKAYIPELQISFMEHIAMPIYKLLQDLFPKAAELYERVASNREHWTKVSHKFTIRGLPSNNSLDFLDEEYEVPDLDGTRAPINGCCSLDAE
row,Compound,inhibition
1,COc1cccc(C(=O)N(C)/N=C/c2ccc(OC)c(OC)c2)c1,40.4%
2,COc1ccc(C(=O)N(C)/N=C/c2ccc(OC)c(OC)c2)cc1,35.5%
3,COc1ccc(/C=N/N(C)C(=O)c2ccc(O)cc2)cc1OC,39.3%

# Test system: Mus musculus
# Assay: Antiinflammatory activity in A/J mouse assessed as inhibition of leukocyte accumulation in bronchoalveolar space at 100 umol/kg, po administered 1 hr prior to LPS-challenge measured after 18 hrs relative to vehicle-treated control
# Assay type: functional
# Settings: Lung
row,Compound,inhibition in vivo at 100 µmol/kg
1,COc1cccc(C(=O)N(C)/N=C/c2ccc(OC)c(OC)c2)c1,73%
2,COc1ccc(C(=O)N(C)/N=C/c2ccc(OC)c(OC)c2)cc1,81%
3,COc1ccc(/C=N/N(C)C(=O)c2ccc(O)cc2)cc1OC,65%

# Test system: not listed separately
# Assay: Inhibition of PDE6 at 10 uM
# Settings: not given
row,Compound,inhibition
1,COc1cccc(C(=O)N(C)/N=C/c2ccc(OC)c(OC)c2)c1,39.5%
2,COc1ccc(C(=O)N(C)/N=C/c2ccc(OC)c(OC)c2)cc1,35.2%

# Species: Bos taurus
# Assay: Inhibition of bovine PDE1 using [3H]cAMP as substrate at 10 uM
# Settings: not given
row,Compound,inhibition
1,COc1cccc(C(=O)N(C)/N=C/c2ccc(OC)c(OC)c2)c1,18.5%
2,COc1ccc(C(=O)N(C)/N=C/c2ccc(OC)c(OC)c2)cc1,25.1%
3,COc1ccc(/C=N/N(C)C(=O)c2ccc(O)cc2)cc1OC,28.3%

# Test system: not listed separately
# Assay: Inhibition of bovine PDE4 using [3H]cAMP as substrate
# Design: species or system Bos taurus
# Settings: not given
row,Compound,IC50
1,COc1cccc(C(=O)N(C)/N=C/c2ccc(OC)c(OC)c2)c1,290 nM
2,COc1ccc(C(=O)N(C)/N=C/c2ccc(OC)c(OC)c2)cc1,105 nM
3,COc1ccc(/C=N/N(C)C(=O)c2ccc(O)cc2)cc1OC,50 nM

# Target: 3',5'-cyclic-AMP phosphodiesterase 4D (Homo sapiens, UniProt Q08499)
# Assay: Inhibition of human recombinant PDE4D
# Settings: not given
# Chain of 3',5'-cyclic-AMP phosphodiesterase 4D (Q08499 whole entry): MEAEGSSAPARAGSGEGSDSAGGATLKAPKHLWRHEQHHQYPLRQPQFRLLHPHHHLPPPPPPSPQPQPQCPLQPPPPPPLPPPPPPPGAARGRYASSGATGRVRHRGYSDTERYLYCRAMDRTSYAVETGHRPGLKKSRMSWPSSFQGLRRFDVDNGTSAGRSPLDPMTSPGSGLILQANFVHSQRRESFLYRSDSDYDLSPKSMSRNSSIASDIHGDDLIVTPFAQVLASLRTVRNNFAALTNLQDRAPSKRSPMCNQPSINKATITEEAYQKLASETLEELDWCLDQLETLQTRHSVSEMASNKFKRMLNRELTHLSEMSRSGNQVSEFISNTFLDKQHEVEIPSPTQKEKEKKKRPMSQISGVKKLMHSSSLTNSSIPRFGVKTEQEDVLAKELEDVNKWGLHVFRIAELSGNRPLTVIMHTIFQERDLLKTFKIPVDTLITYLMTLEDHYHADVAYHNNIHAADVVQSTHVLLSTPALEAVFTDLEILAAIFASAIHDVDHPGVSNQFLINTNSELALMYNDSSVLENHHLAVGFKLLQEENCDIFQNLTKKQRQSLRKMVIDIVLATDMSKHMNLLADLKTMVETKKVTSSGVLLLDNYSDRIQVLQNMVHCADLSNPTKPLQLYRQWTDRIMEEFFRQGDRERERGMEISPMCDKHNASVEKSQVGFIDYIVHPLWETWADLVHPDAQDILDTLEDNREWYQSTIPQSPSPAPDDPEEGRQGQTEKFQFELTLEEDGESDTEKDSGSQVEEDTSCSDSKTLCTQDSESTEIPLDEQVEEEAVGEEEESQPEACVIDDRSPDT
row,Compound,IC50
1,COc1ccc(C(=O)N(C)/N=C/c2ccc(OC)c(OC)c2)cc1,74 nM
2,COc1ccc(/C=N/N(C)C(=O)c2ccc(O)cc2)cc1OC,31 nM
3,Clc1ncnc2ccccc12,622 nM

# Test system: Mus musculus
# Assay: Antiinflammatory activity in A/J mouse lung assessed as inhibition of LPS-induced TNFalpha production at 100 umol/kg, po administered 1 hr prior to LPS-challenge measured after 18 hrs relative to vehicle-treated control
# Assay type: functional
# Settings: not given
row,Compound,inhibition in vivo at 100 µmol/kg
1,COc1cccc(C(=O)N(C)/N=C/c2ccc(OC)c(OC)c2)c1,75%
2,COc1ccc(C(=O)N(C)/N=C/c2ccc(OC)c(OC)c2)cc1,51%
3,COc1ccc(/C=N/N(C)C(=O)c2ccc(O)cc2)cc1OC,35%

# Test system: Mus musculus
# Assay: Antiinflammatory activity in A/J mouse lung assessed as inhibition of LPS-induced IL6 production at 100 umol/kg, po administered 1 hr prior to LPS-challenge measured after 18 hrs relative to vehicle-treated control
# Assay type: functional
# Settings: not given
row,Compound,inhibition in vivo at 100 µmol/kg
1,COc1cccc(C(=O)N(C)/N=C/c2ccc(OC)c(OC)c2)c1,38%
2,COc1ccc(C(=O)N(C)/N=C/c2ccc(OC)c(OC)c2)cc1,45%
3,COc1ccc(/C=N/N(C)C(=O)c2ccc(O)cc2)cc1OC,6%

# Target: 3',5'-cyclic-AMP phosphodiesterase 4B (Homo sapiens, UniProt Q07343)
# Assay: Inhibition of human recombinant PDE4B
# Settings: not given
# Chain of 3',5'-cyclic-AMP phosphodiesterase 4B (Q07343 whole entry): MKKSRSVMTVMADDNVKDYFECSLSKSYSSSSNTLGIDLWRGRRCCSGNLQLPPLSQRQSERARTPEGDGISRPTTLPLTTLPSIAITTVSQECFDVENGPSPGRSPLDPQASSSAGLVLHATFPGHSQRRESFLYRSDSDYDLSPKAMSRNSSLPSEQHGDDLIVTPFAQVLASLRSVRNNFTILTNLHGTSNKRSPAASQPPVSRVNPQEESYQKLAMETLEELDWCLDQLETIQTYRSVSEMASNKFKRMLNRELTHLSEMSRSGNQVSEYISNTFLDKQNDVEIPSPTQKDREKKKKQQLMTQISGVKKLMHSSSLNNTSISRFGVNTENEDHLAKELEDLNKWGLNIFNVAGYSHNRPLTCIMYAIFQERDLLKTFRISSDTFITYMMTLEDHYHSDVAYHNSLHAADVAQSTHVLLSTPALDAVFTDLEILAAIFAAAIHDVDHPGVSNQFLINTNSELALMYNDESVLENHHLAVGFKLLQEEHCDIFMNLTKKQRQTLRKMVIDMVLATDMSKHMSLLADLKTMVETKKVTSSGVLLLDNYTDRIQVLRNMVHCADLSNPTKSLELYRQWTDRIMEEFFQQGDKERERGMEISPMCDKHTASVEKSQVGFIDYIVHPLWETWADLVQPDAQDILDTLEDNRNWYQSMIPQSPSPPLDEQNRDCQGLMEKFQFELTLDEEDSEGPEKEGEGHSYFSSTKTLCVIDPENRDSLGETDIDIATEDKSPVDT
row,Compound,IC50
1,COc1ccc(C(=O)N(C)/N=C/c2ccc(OC)c(OC)c2)cc1,53 nM
2,COc1ccc(/C=N/N(C)C(=O)c2ccc(O)cc2)cc1OC,47 nM
3,Clc1ncnc2ccccc12,231 nM

# Test system: PBMC
# Assay: Antiinflammatory activity in human PBMC assessed as inhibition of LPS-induced TNFalpha production after 24 hrs by ELISA
# Assay type: functional, cell-based
# Settings: not given
row,Compound,EC50
1,COc1cccc(C(=O)N(C)/N=C/c2ccc(OC)c(OC)c2)c1,1270 nM
2,COc1ccc(C(=O)N(C)/N=C/c2ccc(OC)c(OC)c2)cc1,1450 nM
3,COc1ccc(/C=N/N(C)C(=O)c2ccc(O)cc2)cc1OC,520 nM

# Test system: Mus musculus
# Assay: Antiinflammatory activity in A/J mouse assessed as inhibition of LPS-induced airway elastance provoked by methacholine at 100 umol/kg, po administered 1 hr prior to LPS-challenge measured after 18 hrs relative to vehicle-treated control
# Assay type: functional
# Settings: not given
row,Compound,inhibition in vivo at 100 µmol/kg
1,COc1cccc(C(=O)N(C)/N=C/c2ccc(OC)c(OC)c2)c1,69%
2,COc1ccc(C(=O)N(C)/N=C/c2ccc(OC)c(OC)c2)cc1,62%
3,COc1ccc(/C=N/N(C)C(=O)c2ccc(O)cc2)cc1OC,61%

# Test system: not listed separately
# Assay: Inhibition of PDE6
# Settings: not given
row,Compound,IC50
1,COc1ccc(/C=N/N(C)C(=O)c2ccc(O)cc2)cc1OC,9100 nM

# Species: Bos taurus
# Assay: Inhibition of bovine PDE4 using [3H]cAMP as substrate at 10 uM
# Settings: not given
# In short: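 Enzyme was PDE4 isolated from the media layer of bovine aorta, run in the two-step activity assay at 1 μM cAMP.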
row,Compound,inhibition
1,COc1cccc(C(=O)N(C)/N=C/c2ccc(OC)c(OC)c2)c1,98.1%
2,COc1ccc(C(=O)N(C)/N=C/c2ccc(OC)c(OC)c2)cc1,98.3%
3,COc1ccc(/C=N/N(C)C(=O)c2ccc(O)cc2)cc1OC,98.4%

# Test system: Mus musculus
# Assay: Antiinflammatory activity in A/J mouse assessed as inhibition of neutrophil accumulation in bronchoalveolar space at 100 umol/kg, po administered 1 hr prior to LPS-challenge measured after 18 hrs relative to vehicle-treated control
# Assay type: functional
# Settings: Lung
row,Compound,inhibition in vivo at 100 µmol/kg
1,COc1cccc(C(=O)N(C)/N=C/c2ccc(OC)c(OC)c2)c1,77%
2,COc1ccc(C(=O)N(C)/N=C/c2ccc(OC)c(OC)c2)cc1,68%
3,COc1ccc(/C=N/N(C)C(=O)c2ccc(O)cc2)cc1OC,60%

# Test system: Mus musculus
# Assay: Antiinflammatory activity in A/J mouse assessed as inhibition of LPS-induced airway resistance provoked by methacholine at 100 umol/kg, po administered 1 hr prior to LPS-challenge measured after 18 hrs relative to vehicle-treated control
# Assay type: functional
# Settings: not given
row,Compound,inhibition in vivo at 100 µmol/kg
1,COc1cccc(C(=O)N(C)/N=C/c2ccc(OC)c(OC)c2)c1,70%
2,COc1ccc(C(=O)N(C)/N=C/c2ccc(OC)c(OC)c2)cc1,61%
3,COc1ccc(/C=N/N(C)C(=O)c2ccc(O)cc2)cc1OC,36%

# Species: Bos taurus
# Assay: Inhibition of bovine PDE5 using […] as substrate at 10 uM
# Settings: not given
row,Compound,inhibition
1,COc1cccc(C(=O)N(C)/N=C/c2ccc(OC)c(OC)c2)c1,29.1%
2,COc1ccc(/C=N/N(C)C(=O)c2ccc(O)cc2)cc1OC,27.9%
